TAAR1 agonist – human TAAR1 agonists, primary screen, Fluo-8 calcium fluorescence, CHO RD-HGA16 cells; Trace amine-associated receptor 1 (Homo sapiens), Q96RJ0; vehicle wells 0%, saturating PEA agonist 100%; activation, % at 3 µM; 360,000 tested, 0.99% active;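 active = activation above the mean activation of all test compounds in the run plus 3 SD, cut at about 38% in these data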
Target sequence (Q96RJ0 whole entry, looked up): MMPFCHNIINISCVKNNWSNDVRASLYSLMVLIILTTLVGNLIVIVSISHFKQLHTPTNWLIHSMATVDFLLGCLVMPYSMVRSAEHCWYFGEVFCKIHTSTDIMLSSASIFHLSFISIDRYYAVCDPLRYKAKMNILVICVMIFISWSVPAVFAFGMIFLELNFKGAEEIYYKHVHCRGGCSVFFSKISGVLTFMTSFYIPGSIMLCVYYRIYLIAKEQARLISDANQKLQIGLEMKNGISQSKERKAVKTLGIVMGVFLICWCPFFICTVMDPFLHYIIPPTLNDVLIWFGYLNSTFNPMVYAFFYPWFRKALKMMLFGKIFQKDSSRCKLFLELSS
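Benchmarks: low control DMSO, high control PEA (EC100); System: CHO RD-HGA16 cells carrying human TAAR1 plus Gα16; Detection: Fluo-8 fluorescence, 5 s baseline then 140 s kinetic read; Schedule: 17-24 h plating, Fluo-8 75 min 37 °C, 30 min RT; Read-out basis: % activation from peak over basal fluorescence ratio, DMSO-to-PEA scaled.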
CHO parental Ca – ATP-evoked calcium signal inhibitors, parental CHO, primary screen, counter-screen for OX1R antagonist project, cell-based, fluorescence, Fluo-8 calcium dye. parental CHO-K1, ATP-induced calcium, Fluo-8 fluorescence. inhibition, % at 5.6 µM. 330,000 tested, 0.63% active;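 active = inhibition above that plate's mean sample inhibition plus 3 SD, cut at about 26% in these data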;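 note: 0% = ATP-challenged DMSO wells and 100% = DMSO wells without ATP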
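Assay system: untransfected parental CHO cell line. Also added: ATP agonist challenge. Dosing: one dose, 5.6 µM nominal. Measured by: Fluo-8 fluorescence. Read-out: % inhibition. Benchmarks: ATP wells versus no-ATP DMSO wells. Repeats: no replicates.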
OX1R antag-1 – OX1R (HCRTR1) antagonists, primary screen, fluorescence, CHO/OX1R cells, Fluo-8 calcium, orexin A; 330,000 tested, 0.43% active; Fluo-8 calcium fluorescence; AID 434989, 2010; Orexin/Hypocretin receptor type 1 (Homo sapiens), O43613; inhibition, % at 5 µM;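 active = inhibition above its plate's threshold, mean inhibition of all tested compounds on the plate plus 3 SD, cut at about 37% in these data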;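 note: 0% = orexin A challenge wells and 100% = SB-334867-A antagonist wells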
Target sequence (O43613 whole entry, looked up): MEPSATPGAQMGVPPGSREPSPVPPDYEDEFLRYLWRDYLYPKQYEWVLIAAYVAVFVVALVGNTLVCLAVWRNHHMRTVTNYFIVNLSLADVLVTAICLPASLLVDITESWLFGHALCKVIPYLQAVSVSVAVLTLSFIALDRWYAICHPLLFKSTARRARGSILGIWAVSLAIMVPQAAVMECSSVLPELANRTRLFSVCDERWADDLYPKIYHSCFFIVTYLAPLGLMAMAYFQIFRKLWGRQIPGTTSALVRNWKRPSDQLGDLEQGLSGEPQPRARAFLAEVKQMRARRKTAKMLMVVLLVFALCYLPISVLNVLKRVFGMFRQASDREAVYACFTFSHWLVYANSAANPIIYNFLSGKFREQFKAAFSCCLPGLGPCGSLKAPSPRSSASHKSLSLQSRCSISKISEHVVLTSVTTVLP
OX1R antag-2 – antagonists of human orexin 1 receptor (OX1R); inhibition, % at 6.6 µM; OX1R-expressing cells, FRET antagonist read-out; 330,000 tested, 1.8% active; in the data active = inhibition mostly above about 38%, no sharp cut-off; inactive = mostly below about 40%;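 note: 0% = agonist challenge alone and 100% = reference antagonist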
TAAR1 antag – human TAAR1 antagonists, primary screen, Fluo-8 calcium fluorescence, CHO RD-HGA16 cells | 360,000 tested, 1.5% active | inhibition, % at 3 µM | antagonist | Trace amine-associated receptor 1 (Homo sapiens), Q96RJ0;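 active = inhibition above a per-plate cutoff, the mean inhibition of test compounds on that plate plus 3 SD, cut at about 49% in these data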;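 note: 0% = DMSO plus EC80 beta-PEA response and 100% = DMSO alone without agonist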
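System: RD-HGA16 CHO cells with stable hTAAR1 and Gα16 | Probe or stimulus: EC80 β-phenethylamine stimulus | Dosing: 3 µM, single point | Times: Dye loading 75 min at 37 °C, then 30 min room temperature | Measured by: Fluo-8 calcium-sensitive fluorescence | Read-out basis: % inhibition of agonist calcium response | Replicates: n of 1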
GPR7 antag – GPR7 receptor antagonists, primary screen, cell-based, fluorescence, single concentration; Neuropeptides B/W receptor type 1 (Homo sapiens), P48145; 290,000 tested, 1.1% active; inhibition, % at 4.4 µM; GPR7-expressing cells, fluorescence antagonist assay; in the data active = inhibition above about 16%, passing the limit was not always enough;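 note: cells stimulated with the agonist NPW; 0% = agonist with vehicle and 100% = vehicle without agonist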
Starred values were filed as active, the others as inactive; · = no result given. In the library only some 4.6% were active in any assay of this set; here they are far more common.

SMILES | TAAR1 agonist | CHO parental Ca | OX1R antag-1 | OX1R antag-2 | TAAR1 antag | GPR7 antag
O=C(COc1ccc(Cl)cc1)Nc1nnc(C2=COCCO2)o1 | 2.2 | -14.5 | -13.6 | 18.3 | -16.0 | -15.9
NS(=O)(=O)c1ccc(CCNC(=O)COC(=O)CCSc2ccc(Cl)cc2)cc1 | 7.4 | -0.8 | -1.8 | 4.9 | 22.2 | -8.8
C=CS(=O)(=O)N(C(=C)C(=O)OC)S(C)(=O)=O | 12.6 | · | · | · | -9.1 | ·
CCNC(=S)NNC(=O)c1ccc(OC)cc1 | 4.9 | 0.4 | 3.5 | 7.0 | 0.0 | -4.2
O=C(/C=C/c1c(Cl)nc2ccccn12)Nc1ccc(F)cc1 | 5.8 | -16.5 | -5.6 | 52.6* | -0.5 | -1.7
CCCCNC(=O)C(=O)NCC1CCCN1S(=O)(=O)c1cccs1 (stereo not given) | 0.2 | -2.2 | -14.9 | 19.8 | -3.0 | ·
COc1ccc(/C=N/Nc2cn[nH]c(=O)c2Cl)cc1 | 41.1* | -3.2 | -25.3 | 23.8 | -4.2 | 0.8
COC(=O)c1cnn2c(C(F)(F)F)cc(-c3ccccc3)nc12 | 6.2 | 1.8 | -31.1 | 18.3 | -8.5 | -11.3
O=C(Nc1nccs1)c1ccc(-c2ccc(F)cc2)o1 | -1.2 | -16.2 | -16.9 | 48.2 | -2.3 | -8.7
O=[N+]([O-])c1ccc(Cl)cc1Sc1nc2ccccc2o1 | -1.5 | -18.7 | -34.0 | 16.8 | -13.2 | 7.6
O=C(Nc1ccccc1F)c1cc(-c2ccco2)nc2ccccc12 | 9.3 | -25.0 | -34.0 | 26.6 | 26.9 | ·
Cc1ccnc(SCCn2c(N3CCN(c4ccccc4)CC3)nc3c2c(=O)[nH]c(=O)n3C)n1 | 11.8 | -13.9 | -24.1 | 20.7 | 51.4* | 9.5
CC(C)C(NS(=O)(=O)c1cccc2nsnc12)C(=O)Nc1nccs1 (stereo not given) | -0.5 | -10.7 | -10.8 | 36.6 | 5.2 | 3.6
COC(=O)c1sccc1NC(=O)Nc1ccc(OC)cc1 | -0.6 | · | · | · | -2.5 | 10.5
COc1cccc(C(=O)NCC2(c3ccccc3)CCCC2)c1OC | -0.4 | -13.1 | -33.9 | 19.9 | -4.2 | -8.9
CC(C)(C)S(=O)N1Cc2cc(C(=O)NCCCN3CCOCC3)nc(-c3cccc(-c4cc5ccccc5o4)c3)c2[C@@H]1CCO (stereo not given in full) | 20.6 | · | · | · | 55.3* | ·
CN(c1cccnc1)c1ccc(NC(=O)Cc2cn(Cc3ccccc3)c3ccccc23)cc1Br | -0.5 | · | · | · | 5.2 | ·
COc1cc(NC(=O)c2cc3ccccc3o2)c(OC)cc1Br | 9.1 | -20.7 | -15.0 | 25.1 | 1.6 | -0.1
CN(CCCC(=O)NCCc1ccccc1)S(=O)(=O)c1ccc([N+](=O)[O-])cc1 | 5.3 | -12.2 | -7.0 | 46.0* | 1.6 | 0.0
Cc1ccc(S(=O)(=O)CC(=O)Nc2ccc3nc(C)sc3c2)cc1 | 2.0 | -17.3 | -19.6 | 11.2 | 1.8 | -4.2
COc1ccccc1CCNC(=O)c1cc(-c2ccccn2)nc2ccccc12 | 8.2 | · | · | · | 52.0* | ·
CC1CCN(c2c([N+](=O)[O-])nn(-c3ccc4c(c3)OCCO4)[n+]2[O-])CC1 | 5.5 | -30.2 | -50.3 | 38.3 | -0.8 | -4.5
CC(=O)Nc1nc(COc2ccc3ccccc3c2)cs1 | 38.3* | 7.3 | 9.7 | 22.6 | 34.6 | 3.8
COc1ccc(N(C)S(=O)(=O)c2cccc(C(=O)OCC(=O)N(C)c3ccccc3)c2)cc1 | 15.5 | -19.0 | -1.6 | 10.7 | 56.0* | ·
O=C(Cc1cccc2ccccc12)Nc1ccc(N2CCOCC2)cc1 | 38.9* | 5.2 | -7.2 | 26.5 | 12.0 | -4.2
SMILES | TAAR1 agonist | CHO parental Ca | OX1R antag-1 | OX1R antag-2 | TAAR1 antag | GPR7 antag
CNC(=S)Nc1cccc(Cl)c1C | 3.2 | -1.5 | 0.1 | 11.8 | 14.1 | -14.5
CC(=O)Nc1ccc([N+](=O)[O-])cn1 | 0.3 | -7.3 | -16.8 | 75.7* | 9.3 | 3.6
CC[C@@H]1CC2=C(C(=O)OC(C)(C)O2)[C@H](c2ccc(F)cc2)O1 | -1.5 | · | · | · | -11.7 | ·
CCc1nc2ccccc2n(CC)c1=O | -0.7 | 2.3 | -14.1 | 21.4 | -10.7 | -11.5
CC(=O)c1c(C)oc2ccc(N(C(C)=O)S(=O)(=O)c3ccc(F)cc3C)cc12 | -0.4 | -9.9 | -16.9 | 7.9 | -12.0 | -23.0
Cc1ccc(NC(=O)C2CC(=O)N(C(C)C)C2)cc1C (stereo not given) | 4.5 | -4.7 | -25.8 | 0.4 | -9.3 | -7.1
Cc1ccc([C@H]2C[C@H](O)[C@@H](n3cc(C4CC4)nn3)CN2Cc2cccs2)cc1 | 41.3* | · | · | · | 41.4 | ·
Cc1cccc(/C=C/c2nc3ccccc3c(=O)[nH]2)c1 | 0.6 | -13.7 | -17.6 | 69.2* | 1.9 | 0.1
O=C1C2C3c4ccccc4C(c4ccccc43)[C@@H]2C(=O)N1c1cccnc1 (stereo not given in full) | 9.1 | -18.4 | -10.8 | 25.5 | 49.5* | 2.9
CN(C)S(=O)(=O)c1cccc(C(=O)N=C2N=C3C=CC(Cl)=CN3Cc3ccccc32)c1 | -0.7 | -13.1 | -30.8 | 12.5 | -22.1 | 1.4
Cc1nnc(N2C(=O)c3cccc4cccc(c34)C2=O)s1 | 5.7 | 9.0 | -5.2 | 59.2* | 2.2 | 1.3
CC(C)=CCC/C(C)=C/CCC(C)NCCN1CCNCC1 (stereo not given) | · | -24.8 | -28.4 | 12.4 | · | 24.5*
COc1cc2c(cc1OC)-c1cc3ccc(OC)c(OC)c3c[n+]1CC2 | 3.7 | -3.2 | -12.6 | 61.7* | -18.7 | ·
CCCCCC/C(C)=C1/SC(=S)NC1=O | 3.5 | -5.6 | 13.6 | 45.0* | 14.7 | -6.7
COCc1nnc(NC(=O)CSc2ccc(C)cc2)s1 | 35.6 | -11.2 | -14.8 | 17.3 | -4.8 | 13.1
O=C(NCC(=O)N(Cc1cccs1)C(C(=O)NC1CCCCC1)c1ccco1)c1ccco1 (stereo not given) | 18.1 | -21.7 | -20.7 | 7.5 | 51.6* | -8.6
Cc1ccc(-n2nnnc2C(Cl)(Cl)c2nnnn2-c2ccc(C)cc2)cc1 | 32.6 | 47.9* | 55.2* | 18.7 | 25.8 | -6.2
c1ccc(-c2cc3cc4c(cc3cn2)OCO4)cc1 | 19.4 | -19.9 | 38.7 | 72.5* | 12.2 | ·
COC(=O)C1=C(C)N(Cc2cccc(C(F)(F)F)c2)C(=NCc2ccc(OC)cc2)NC1c1cccc(C(F)(F)F)c1 (stereo not given) | 27.1 | · | · | · | 23.2 | ·
OC(CNCCc1ccc(C(F)(F)F)cc1)COc1ccc2ccccc2c1 (stereo not given) | 29.1 | 47.8* | 15.4 | -5.0 | 10.0 | 0.2
CCc1nc2c(OCc3ccc(Cl)cc3)cccn2c1N(C)C(=O)c1ccncc1 | 0.5 | · | · | · | -19.1 | ·
